Results of several laboratories.
Target: Sodium-dependent noradrenaline transporter (SLC6A2, Homo sapiens, UniProt P23975)

SMILES | read-out | mode | method | setting | measurement | value
CN[C@@H](C)C(=O)c1ccccc1 | calcium signal | agonist | fluorescence |  | EC50 | 121 nM
COc1cc(C(=O)N2CC[C@@H](O)[C@@H](N)C2)cc2nc(-c3cc4ccccc4n3CC3CC3)n(C)c12 | transporter uptake | inhibitor |  |  | IC50 | 20000 nM
CNc1nc(C#Cc2ccc(Cl)s2)nc2c1ncn2[C@@H]1O[C@H](C(=O)OC)[C@@H](O)[C@H]1O | ligand displacement |  | radioligand | cell membranes | Ki | > 10000 nM
C=CCN1CC[C@]23c4c5ccc(O)c4O[C@H]2C(=O)CC[C@]3(O)[C@H]1C5 | ligand displacement |  | radioligand |  | Ki | > 7100 nM
CCCC[C@@H](NC(=O)[C@@H](N)Cc1ccc(O)cc1)C(=O)NCC(=O)N[C@@H](Cc1ccc(F)cc1)C(=O)N(C)CCC[C@@]1(c2ccc(F)cc2)OCc2cc(C#N)ccc21 | ligand displacement |  | radioligand |  | Ki | 2400 nM
CNc1nc(C#Cc2ccc(Br)s2)nc2c1ncn2[C@H]1[C@H](O)[C@H](O)[C@]2(C(=O)OC)C[C@H]12 | ligand displacement |  | radioligand | cell membranes | Ki | > 10000 nM
C[C@@H](NC(=O)[C@@H](N)Cc1ccc(O)cc1)C(=O)NCC(=O)N[C@@H](Cc1ccccc1)C(=O)N(C)CCC[C@@]1(c2ccc(F)cc2)OCc2cc(C#N)ccc21 | ligand displacement |  | radioligand |  | Ki | 750 nM
CNC(C)(C)C(=O)c1ccccc1 | calcium signal | agonist | fluorescence |  | EC50 | 153 nM
C[C@H](N)Cn1ncc2ccc3c(c21)CCCO3 | ligand displacement |  | radioligand |  | Ki | > 100000 nM
